Data taken from publication PMC6364161 (Journal of Veterinary Research, 2018).

Legend:
[1] = tested on: BALB/3T3 cells; test: LDH release assay, BALB/3T3 cells; assay type: cell-based, Mouse; settings: for LDH leakage (membrane integrity): LDH release, BALB/3T3, 100 to 1,400 μM, 24 h; for IC50: LDH leakage assay, BALB/3T3, 24 h incubation
How it was run: (§1)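 Test compounds (10 mM stock in PBS) were diluted in complete medium: DMEM plus 10% heat-inactivated calf serum for BALB/3T3 cells, EMEM plus 10% heat-inactivated FBS for HepG2 cells. Cells were seeded at 2 × 10^5 cells/mL, grown 24 h, then exposed to 100–1,400 μM for 24 h at 37 °C, 5% CO2. Released LDH was taken as a percentage of total LDH absorbance, and IC50 was read from the dose-response curve. Six independent experiments, three wells each.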

[2] = tested on: BALB/3T3 cells; test: Neutral red uptake assay, BALB/3T3 cells; assay type: cell-based, Mouse; settings: NRU; for cell viability at low doses: BALB/3T3, 100, 200, and 400 μM; for cell viability: BALB/3T3, 100 to 1,400 μM, 24 h
How it was run: (§2)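 Neutral red uptake, a measure of lysosomal activity. BALB/3T3 cells were grown in DMEM with 10% heat-inactivated calf serum and HepG2 cells in EMEM with 10% heat-inactivated FBS, both seeded at 2 × 10^5 cells/mL for 24 h. Cells were then exposed for 24 h to test compound at 100–1,400 μM, diluted in medium from a 10 mM PBS stock. Viability was measured spectrophotometrically against control cells, and IC50 was read from the dose-response curve. Six independent experiments, three wells per treatment.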

[3] = tested on: HepG2 cells; test: Neutral red uptake assay, HepG2 cells; assay type: cell-based, human; settings: for cell viability at low doses / cell viability: NRU; for cell viability at low doses: HepG2, 100, 200, and 400 μM; for cell viability: HepG2, 100 to 1,400 μM, 24 h
How it was run: as §2

[4] = tested on: BALB/3T3 cells; test: MTT reduction assay, BALB/3T3 cells; assay type: cell-based, Mouse; settings: for cell viability at low doses / cell viability: MTT; for cell viability at low doses: BALB/3T3, 100 and 200 μM; for cell viability: BALB/3T3, 100 to 1,400 μM, 24 h, compared to control
How it was run: (§3)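 Cells were plated at 2 × 10^5 cells/mL and cultured 24 h: BALB/3T3 in DMEM with 10% heat-inactivated calf serum, HepG2 in EMEM with 10% heat-inactivated FBS. Medium was then replaced with test compound at 100–1,400 μM, diluted from a 10 mM PBS stock, for 24 h. MTT reduction was read spectrophotometrically as viability relative to untreated control (100%), and IC50 was taken from the dose-response curve. Six independent experiments, triplicate wells.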

[5] = tested on: HepG2 cells; test: MTT reduction assay, HepG2 cells; assay type: cell-based, human; settings: for cell viability at low doses / cell viability: MTT; for cell viability at low doses: HepG2, 100 and 200 μM; for cell viability: HepG2, 100 to 1,400 μM, 24 h, compared to control; for IC50: MTT assay, HepG2, 24 h incubation
How it was run: as §3

[6] = tested on: HepG2 cells; test: LDH release assay, HepG2 cells; assay type: cell-based, human; settings: for LDH leakage (membrane integrity): LDH release, HepG2, 100 to 1,400 μM, 24 h; for IC50: LDH leakage assay, HepG2, 24 h incubation
How it was run: as §1

[7] = tested on: HK-2 cells; settings: MTT assay, 480 μM; cited from earlier work

Row | IC50 ([3]; NRU assay, HepG2, 24 h incubation) [µM] | Structure (SMILES) | LDH leakage (membrane integrity) [1] | cell viability at low doses [2] | cell viability [2] | cell viability at low doses [3] | cell viability [3] | cell viability at low doses [4] | cell viability [4] | cell viability at low doses [5] | cell viability [5] | LDH leakage (membrane integrity) [6] | IC50 [1] [µM] | IC50 [5] [µM] | IC50 [6] [µM] | cell viability [7] | IC50 ([4]; MTT assay, BALB/3T3, 24 h incubation) [µM]
1 | – | O.O.O.O.O.O.[Cl-].[Cl-].[Cl-].[Fe+3] [Iron chloride, FeCl3 × 6H2O] | increasingly significant LDH leakage | increased | significantly decreased in a concentration-dependent manner | increased | significantly decreased in a concentration-dependent manner | increased | significantly decreased in a concentration-dependent manner | increased | significantly decreased in a concentration-dependent manner | increasingly significant LDH leakage | – | – | – | – | –
2 | 1200 | [Cl-].[Cl-].[Cl-].[Fe+3] [Iron chloride, FeCl3 × 6H2O] | – | – | – | – | – | – | – | – | – | – | 550 | 1300 | 900 | – | –
3 | – | CC(=O)[O-].CC(=O)[O-].[Ni+2] [Ni (II) acetate] | – | – | – | – | – | – | – | – | – | – | – | – | – | less than 50% | –
4 | – | [Cl][Ni][Cl] [Nickel chloride, NiCl2] | increasingly significant LDH leakage | increased | significantly decreased in a concentration-dependent manner | increased | significantly decreased in a concentration-dependent manner | increased | significantly decreased in a concentration-dependent manner | increased | significantly decreased in a concentration-dependent manner | increasingly significant LDH leakage | 300 | 400 | 800 | – | 700
